Experimental data published in ChEMBL document CHEMBL1137254, “Structurally simple, potent, Plasmodium selective farnesyltransferase inhibitors that arrest the growth of malaria parasites” (J Med Chem, 2006).
pIC50: −log10 of the molar value.

Columns and labels:
[1] = AUC in rat at 50 mg/kg, po; type: ADME, organism-based; design: dose 50 mg/kg, route oral; settings: plasma
Outline: (§1)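 Oral gavage at 50 mg/kg in 90% saline, 3% ethanol, 7% Tween; inhibitor concentration in plasma followed over 5 h. Values are averages of three animals per species (mice or rats). Reported parameters are AUC, Cmax, Tmax and elimination t1/2.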

[2] = target: T1, Protein farnesyltransferase (PFT) (Plasmodium falciparum) (UniProt Q5EI73+Q5EI74); experiment: Inhibition of Plasmodium falciparum PFT at 50 nM
[3] = target: T2, Protein farnesyltransferase (PFT) (Plasmodium falciparum, UniProt Q5EI73+Q5EI74); experiment: Inhibition of Plasmodium falciparum PFT; type: protein-complex assay
T2 sequence (Q5EI73 whole entry): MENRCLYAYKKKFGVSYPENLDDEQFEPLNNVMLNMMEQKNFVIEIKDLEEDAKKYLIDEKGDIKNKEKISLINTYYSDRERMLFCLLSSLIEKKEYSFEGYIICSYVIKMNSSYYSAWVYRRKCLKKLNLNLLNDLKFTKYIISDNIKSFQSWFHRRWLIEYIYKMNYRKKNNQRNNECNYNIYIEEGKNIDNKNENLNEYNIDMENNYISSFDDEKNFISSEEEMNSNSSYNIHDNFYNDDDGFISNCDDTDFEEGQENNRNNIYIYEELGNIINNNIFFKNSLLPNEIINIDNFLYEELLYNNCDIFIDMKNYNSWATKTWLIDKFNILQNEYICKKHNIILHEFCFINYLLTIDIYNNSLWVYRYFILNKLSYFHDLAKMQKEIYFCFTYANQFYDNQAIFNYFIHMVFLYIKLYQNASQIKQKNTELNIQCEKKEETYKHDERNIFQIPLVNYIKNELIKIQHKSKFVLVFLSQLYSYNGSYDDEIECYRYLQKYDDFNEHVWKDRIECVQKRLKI
T2 sequence (Q5EI74 whole entry): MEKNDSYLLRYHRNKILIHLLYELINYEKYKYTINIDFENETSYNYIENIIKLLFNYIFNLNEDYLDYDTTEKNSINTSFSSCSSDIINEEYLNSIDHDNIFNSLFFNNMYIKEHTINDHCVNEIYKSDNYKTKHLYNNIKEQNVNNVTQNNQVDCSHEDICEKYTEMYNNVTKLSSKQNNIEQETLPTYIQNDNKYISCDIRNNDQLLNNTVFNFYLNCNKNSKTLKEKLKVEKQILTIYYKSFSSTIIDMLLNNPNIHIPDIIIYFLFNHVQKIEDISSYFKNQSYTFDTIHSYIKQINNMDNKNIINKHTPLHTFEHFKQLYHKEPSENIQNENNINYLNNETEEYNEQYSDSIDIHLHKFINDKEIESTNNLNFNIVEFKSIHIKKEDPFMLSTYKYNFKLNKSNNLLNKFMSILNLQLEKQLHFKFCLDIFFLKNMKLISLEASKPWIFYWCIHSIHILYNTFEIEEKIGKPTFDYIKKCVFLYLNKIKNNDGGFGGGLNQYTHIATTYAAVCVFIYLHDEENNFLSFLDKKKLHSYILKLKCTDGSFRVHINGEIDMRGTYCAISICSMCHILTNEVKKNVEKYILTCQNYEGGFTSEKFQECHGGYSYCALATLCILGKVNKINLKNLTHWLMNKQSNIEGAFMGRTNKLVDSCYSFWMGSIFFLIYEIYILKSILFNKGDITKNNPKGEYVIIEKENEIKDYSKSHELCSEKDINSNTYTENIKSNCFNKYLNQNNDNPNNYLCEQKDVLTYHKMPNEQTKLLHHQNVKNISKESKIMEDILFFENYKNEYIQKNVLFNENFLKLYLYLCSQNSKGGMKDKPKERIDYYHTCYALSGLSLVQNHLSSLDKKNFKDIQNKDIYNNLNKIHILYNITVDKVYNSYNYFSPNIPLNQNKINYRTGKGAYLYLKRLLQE

[4] = Tmax in mouse at 50 mg/kg, po; type: ADME, organism-based; design: dose 50 mg/kg, route oral; settings: in vivo; outline: as §1
[5] = target: T1, Protein farnesyltransferase (PFT) (Plasmodium falciparum); experiment: Inhibition of Plasmodium falciparum PFT at 5 nM
[6] = Cmax in rat at 50 mg/kg, po; type: ADME, organism-based; design: dose 50 mg/kg, route oral; settings: in vivo; outline: as §1

Structure (SMILES): Cc1ccccc1CN(CCN(Cc1cncn1C)c1ccc(C#N)cc1)S(=O)(=O)c1cn(C)cn1
- AUC [1]: 1.72 µM·h
- inhibition [2]: 99%
- pIC50 [3]: 9.22
- Tmax [4]: 40 min
- inhibition [5]: 95%
- Cmax [6]: 1050 nM
